Laboratory results: ChEMBL document CHEMBL4342471, “Discovery of Thieno[2,3-d]pyrimidine-Based Hydroxamic Acid Derivatives as Bromodomain-Containing Protein 4/Histone Deacetylase Dual Inhibitors Induce Autophagic Cell Death in Colorectal Carcinoma Cells” (J Med Chem, 2020)
Calls of active or inactive are those of the source. No cut-off for these calls is given here.

Experiments:
[1] = AUC (0 to infinity) in Sprague-Dawley rat at 30 mg/kg, iv administered as bolus dose measured up to 1440 mins by UPLC-QTOF/MS analysis; format: ADME, organism-based; parameters: dose 30 mg/kg, route intravenous, time infinity; conditions: in vivo
SW480 = assay: Cytotoxicity against human SW480 cells assessed as reduction in cell viability; format: functional, cell-based
Method in brief: (§1)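 Antiproliferative IC50 values were measured by MTT assay across a panel of colorectal carcinoma cell lines and normal colorectal epithelial cells.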

HCT-116 [2] = assay: Induction of apoptotic cell death in human HCT116 cells assessed as change in nuclear morphology at 0.2 to 0.5 uM after 12 hrs by Hoechst 33258 staining based fluorescence microscopy analysis; format: functional
Method in brief: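 Nuclear morphology was examined by Hoechst 33258 staining in HCT-116 cells after treatment at 0.2 or 0.5 μM.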

HCT-116 [3] = assay: Induction of apoptosis in human HCT116 cells assessed as viable cells at 0.2 uM by Annexin-V FITC/propidium iodide staining-based flow cytometry (reference value: 93.4 %); format: functional; conditions: read-out: Activity
NCM460 = assay: Cytotoxicity against human NCM460 cells; format: cell-based; method in brief: as §1
[4] = molecular target: Bromodomain-containing protein 3 (Homo sapiens, UniProt Q15059); assay: Inhibition of human recombinant His-tagged BRD3 BD2 domain expressed in Escherichia coli BL21(DE3)-R3-pRARE2 cells by AlphaScreen assay
[5] = molecular target: Bromodomain-containing protein 2 (Homo sapiens, UniProt P25440); assay: Inhibition of human recombinant His-tagged BRD2 BD1 domain expressed in Escherichia coli BL21(DE3)-R3-pRARE2 cells by AlphaScreen assay
[6] = molecular target: Polyamine deacetylase HDAC10 (Homo sapiens, UniProt Q969S8); assay: Inhibition of HDAC10 (unknown origin) using biotinylated histone H3 KAc peptide (1 to 21 residues) as substrate by HTRF assay
Histone deacetylase 9 = Histone deacetylase 9 (Homo sapiens, UniProt Q9UKV0); assay: Inhibition of HDAC9 (unknown origin) using biotinylated histone H3 KAc peptide (1 to 21 residues) as substrate by HTRF assay
Histone deacetylase 8 = Histone deacetylase 8 (Homo sapiens, UniProt Q9BY41); assay: Inhibition of HDAC8 (unknown origin) using biotinylated histone H3 KAc peptide (1 to 21 residues) as substrate by HTRF assay
[7] = molecular target: T1, Bromodomain-containing protein 4 (Homo sapiens, UniProt O60885); assay: Inhibition of BRD4 in human HCT116 cells assessed as induction of autophagic vacuole formation in cytoplasm at 0.5 uM measured after 24 hrs by transmitted electron microscopy; format: cell-based
Method in brief: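 HCT-116 cells were incubated with 0.5 μM compound for 24 hours, fixed, and imaged by transmission electron microscopy for cytoplasmic autophagic vacuoles.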

[8] = molecular target: T1, Bromodomain-containing protein 4; assay: Inhibition of BRD4 in human HCT116 cells assessed as induction of autophagy by measuring decrease in p62 expression at 0.2 to 0.5 uM measured after 24 hrs by Western blot analysis; format: cell-based
[9] = molecular target: T1, Bromodomain-containing protein 4; assay: Inhibition of BRD4 in human HCT116 cells assessed as induction of autophagy by measuring upregulation of beclin1 expression at 0.2 to 0.5 uM measured after 24 hrs by Western blot analysis; format: cell-based
LoVo = assay: Cytotoxicity against human LoVo cells assessed as reduction in cell viability; format: functional, cell-based; method in brief: as §1
Mus musculus [10] = assay: In vivo inhibition of HDAC in BALB/cAnNCrl mouse xenografted with human HCT116 cells assessed as increase in acetylated histone H3 level in tumor tissue at 15 to 30 mg/kg, po administered on day 1 to day 19 measured on day 19 by immunohistochemical analysis; format: functional, organism-based
Method in brief: (§2)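 HCT-116 xenograft mice were dosed orally at 15 or 30 mg/kg, or 30 mg/kg for reference agents, for 19 days, with vehicle or saline controls. Tumor sections were stained for Ki-67, c-Myc, Ac-H3, BRD4, LC3-II, LIFR and p-STAT3 by immunohistochemistry, and TUNEL staining was used as the apoptosis marker.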

Mus musculus [11] = assay: Induction of autophagy in BALB/cAnNCrl mouse xenografted with human HCT116 cells assessed as increase in LC3-II level in tumor tissue at 15 to 30 mg/kg, po administered on day 1 to day 19 measured on day 19 by immunohistochemical analysis; format: functional, organism-based; method in brief: as §2
Mus musculus [12] = assay: Increase in phosphorylated STAT3 expression in tumor tissue of BALB/cAnNCrl mouse xenografted with human HCT116 cells at 15 to 30 mg/kg, po administered on day 1 to day 19 measured on day 19 by immunohistochemical analysis; format: functional, organism-based; method in brief: as §2
[13] = Toxicity in BALB/cAnNCrl mouse xenografted with human HCT116 cells assessed as effect on heart morphological changes at 15 to 30 mg/kg, po administered on day 1 to day 19 measured on day 19 by hematoxylin and eosin staining based assay; format: organism-based; conditions: in vivo
Method in brief: (§3)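 HCT-116 xenograft mice dosed orally at 15 or 30 mg/kg for 19 days, saline as vehicle control; body weights tracked, and main organs sectioned and H&E-stained at study end.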

[14] = Toxicity in BALB/cAnNCrl mouse xenografted with human HCT116 cells assessed as effect on kidney morphological changes at 15 to 30 mg/kg, po administered on day 1 to day 19 measured on day 19 by hematoxylin and eosin staining based assay; format: organism-based; conditions: in vivo; method in brief: as §3
[15] = AUC (0 to infinity) in Sprague-Dawley rat at 30 mg/kg, po measured up to 1440 mins by UPLC-QTOF/MS analysis; format: ADME, organism-based; parameters: dose 30 mg/kg, route oral, time infinity; conditions: in vivo
[16] = Cmax in Sprague-Dawley rat at 30 mg/kg, po measured up to 1440 mins by UPLC-QTOF/MS analysis; format: ADME, organism-based; parameters: dose 30 mg/kg, route oral; conditions: in vivo
[17] = Half life in Sprague-Dawley rat at 30 mg/kg, iv administered as bolus dose measured up to 1440 mins by UPLC-QTOF/MS analysis; format: ADME, organism-based; conditions: in vivo
[18] = Half life in Sprague-Dawley rat at 30 mg/kg, po measured up to 1440 mins by UPLC-QTOF/MS analysis; format: ADME, organism-based; conditions: in vivo
Homo sapiens [19] = species: Homo sapiens; assay: Inhibition of BRD4/HDAC in human HCT116 cells assessed as increase in IL6 mRNA level at 0.5 uM after 24 hrs by RT-PCR analysis; format: cell-based
Method in brief: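 HCT-116 cells incubated 24 h with test agent (0.5 µM, 2.0 µM or 10 µM depending on compound); IL6, OSM, LIF and CTF1 mRNA levels then quantified.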

Homo sapiens [20] = species: Homo sapiens; assay: Inhibition of BRD4/HDAC in human HCT116 cells assessed as inhibition of IL6-JAK-STAT3 signaling pathway by measuring decrease in OSMR expression at 0.5 uM after 24 hrs by Western blot analysis; format: cell-based
Method in brief: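 HCT-116 cells treated 24 h with 0.5 µM, 5.0 µM or 10 µM test agent depending on compound; OSMR, LIFR and downstream pathway proteins detected by western blot.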

[21] = molecular target: T1, Bromodomain-containing protein 4; assay: Inhibition of BRD4 in human HCT116 cells assessed as induction of autophagy by measuring LC3-I cleavage to LC3-II at 0.5 uM measured after 24 hrs by Western blot analysis; format: cell-based
Method in brief: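 HCT-116 cells were treated for 24 hours with 0.5 μM, 2.0 μM or 10 μM agents. LC3 (LC3-I to LC3-II conversion) and p62 were then detected by western blot.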

Chain of Histone deacetylase 9 (Q9UKV0 whole entry, the tested form may be a part): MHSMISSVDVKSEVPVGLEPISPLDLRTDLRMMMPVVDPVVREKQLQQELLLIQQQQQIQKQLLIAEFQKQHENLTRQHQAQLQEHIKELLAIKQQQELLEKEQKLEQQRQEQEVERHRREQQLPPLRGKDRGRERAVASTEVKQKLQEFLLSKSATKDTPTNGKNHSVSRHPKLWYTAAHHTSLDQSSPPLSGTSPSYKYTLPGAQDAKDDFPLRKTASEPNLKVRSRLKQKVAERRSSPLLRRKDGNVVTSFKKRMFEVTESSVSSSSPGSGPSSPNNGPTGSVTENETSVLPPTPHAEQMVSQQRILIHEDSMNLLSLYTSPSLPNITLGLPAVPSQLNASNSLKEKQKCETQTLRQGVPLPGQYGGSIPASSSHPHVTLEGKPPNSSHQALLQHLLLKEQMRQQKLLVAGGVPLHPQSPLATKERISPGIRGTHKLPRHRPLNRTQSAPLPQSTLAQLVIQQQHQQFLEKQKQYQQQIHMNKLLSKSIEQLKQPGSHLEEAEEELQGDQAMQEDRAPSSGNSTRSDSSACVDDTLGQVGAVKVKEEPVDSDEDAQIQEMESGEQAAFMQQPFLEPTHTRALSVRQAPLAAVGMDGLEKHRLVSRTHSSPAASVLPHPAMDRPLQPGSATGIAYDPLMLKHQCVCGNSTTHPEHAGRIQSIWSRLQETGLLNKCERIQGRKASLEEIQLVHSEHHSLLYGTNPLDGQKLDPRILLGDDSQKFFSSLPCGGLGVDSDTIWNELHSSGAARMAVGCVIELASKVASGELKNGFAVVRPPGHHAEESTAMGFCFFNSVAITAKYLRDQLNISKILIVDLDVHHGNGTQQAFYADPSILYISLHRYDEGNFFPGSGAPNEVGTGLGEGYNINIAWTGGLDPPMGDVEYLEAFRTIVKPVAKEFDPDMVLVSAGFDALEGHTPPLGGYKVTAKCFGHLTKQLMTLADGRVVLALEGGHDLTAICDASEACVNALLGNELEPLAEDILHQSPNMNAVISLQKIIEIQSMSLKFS
Chain of Histone deacetylase 8 (Q9BY41 whole entry, the tested form may be a part): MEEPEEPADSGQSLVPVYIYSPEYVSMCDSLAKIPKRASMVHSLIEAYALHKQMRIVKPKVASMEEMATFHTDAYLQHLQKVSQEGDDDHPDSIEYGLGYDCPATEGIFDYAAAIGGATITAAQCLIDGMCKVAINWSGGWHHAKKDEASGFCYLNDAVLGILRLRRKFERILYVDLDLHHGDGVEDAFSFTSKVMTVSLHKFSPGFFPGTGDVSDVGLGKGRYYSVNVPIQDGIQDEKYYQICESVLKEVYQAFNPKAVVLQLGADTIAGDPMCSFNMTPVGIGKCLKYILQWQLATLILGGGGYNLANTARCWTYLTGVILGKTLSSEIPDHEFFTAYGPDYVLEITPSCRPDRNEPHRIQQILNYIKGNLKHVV
Chain of Bromodomain-containing protein 2 (P25440 whole entry, the tested form may be a part): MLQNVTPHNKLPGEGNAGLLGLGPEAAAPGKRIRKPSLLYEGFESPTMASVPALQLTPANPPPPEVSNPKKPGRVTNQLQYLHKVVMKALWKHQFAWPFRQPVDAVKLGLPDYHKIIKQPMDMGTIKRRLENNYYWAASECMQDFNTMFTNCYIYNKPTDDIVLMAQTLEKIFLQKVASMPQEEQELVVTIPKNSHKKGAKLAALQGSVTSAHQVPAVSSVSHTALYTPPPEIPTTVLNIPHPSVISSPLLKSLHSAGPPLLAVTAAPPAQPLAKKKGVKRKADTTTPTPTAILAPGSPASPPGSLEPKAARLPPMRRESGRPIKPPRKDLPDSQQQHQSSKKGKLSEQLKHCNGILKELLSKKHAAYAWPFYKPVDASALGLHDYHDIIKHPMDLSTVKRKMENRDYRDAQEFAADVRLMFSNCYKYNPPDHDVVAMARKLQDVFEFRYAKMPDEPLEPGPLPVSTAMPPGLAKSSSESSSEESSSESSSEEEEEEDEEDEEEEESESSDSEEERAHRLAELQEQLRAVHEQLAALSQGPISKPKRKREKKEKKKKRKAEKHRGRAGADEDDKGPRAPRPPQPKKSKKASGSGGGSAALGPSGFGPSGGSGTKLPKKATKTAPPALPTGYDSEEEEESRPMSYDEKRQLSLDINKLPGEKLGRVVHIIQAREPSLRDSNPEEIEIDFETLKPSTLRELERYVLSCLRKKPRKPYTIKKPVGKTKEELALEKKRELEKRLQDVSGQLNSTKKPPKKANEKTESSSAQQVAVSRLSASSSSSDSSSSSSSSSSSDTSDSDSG
Chain of Polyamine deacetylase HDAC10 (Q969S8 whole entry, the tested form may be a part): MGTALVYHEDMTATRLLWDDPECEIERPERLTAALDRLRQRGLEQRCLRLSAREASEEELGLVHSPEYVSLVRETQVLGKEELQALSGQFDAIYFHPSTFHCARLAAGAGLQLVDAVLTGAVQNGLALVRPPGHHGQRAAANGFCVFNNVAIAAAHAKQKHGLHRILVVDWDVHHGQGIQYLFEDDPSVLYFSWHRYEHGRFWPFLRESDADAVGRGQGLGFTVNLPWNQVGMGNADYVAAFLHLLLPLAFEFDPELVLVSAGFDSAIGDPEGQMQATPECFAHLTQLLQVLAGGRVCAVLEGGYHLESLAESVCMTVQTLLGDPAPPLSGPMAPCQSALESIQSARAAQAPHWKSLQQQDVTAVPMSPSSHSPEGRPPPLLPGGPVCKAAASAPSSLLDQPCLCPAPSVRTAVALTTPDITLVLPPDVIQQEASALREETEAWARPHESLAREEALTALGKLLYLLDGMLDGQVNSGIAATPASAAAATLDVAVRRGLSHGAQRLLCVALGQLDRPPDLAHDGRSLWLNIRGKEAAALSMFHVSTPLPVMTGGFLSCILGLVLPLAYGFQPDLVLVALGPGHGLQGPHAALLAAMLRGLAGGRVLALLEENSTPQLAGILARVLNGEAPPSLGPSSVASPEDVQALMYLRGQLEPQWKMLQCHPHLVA
Chain of Bromodomain-containing protein 3 (Q15059 whole entry, the tested form may be a part): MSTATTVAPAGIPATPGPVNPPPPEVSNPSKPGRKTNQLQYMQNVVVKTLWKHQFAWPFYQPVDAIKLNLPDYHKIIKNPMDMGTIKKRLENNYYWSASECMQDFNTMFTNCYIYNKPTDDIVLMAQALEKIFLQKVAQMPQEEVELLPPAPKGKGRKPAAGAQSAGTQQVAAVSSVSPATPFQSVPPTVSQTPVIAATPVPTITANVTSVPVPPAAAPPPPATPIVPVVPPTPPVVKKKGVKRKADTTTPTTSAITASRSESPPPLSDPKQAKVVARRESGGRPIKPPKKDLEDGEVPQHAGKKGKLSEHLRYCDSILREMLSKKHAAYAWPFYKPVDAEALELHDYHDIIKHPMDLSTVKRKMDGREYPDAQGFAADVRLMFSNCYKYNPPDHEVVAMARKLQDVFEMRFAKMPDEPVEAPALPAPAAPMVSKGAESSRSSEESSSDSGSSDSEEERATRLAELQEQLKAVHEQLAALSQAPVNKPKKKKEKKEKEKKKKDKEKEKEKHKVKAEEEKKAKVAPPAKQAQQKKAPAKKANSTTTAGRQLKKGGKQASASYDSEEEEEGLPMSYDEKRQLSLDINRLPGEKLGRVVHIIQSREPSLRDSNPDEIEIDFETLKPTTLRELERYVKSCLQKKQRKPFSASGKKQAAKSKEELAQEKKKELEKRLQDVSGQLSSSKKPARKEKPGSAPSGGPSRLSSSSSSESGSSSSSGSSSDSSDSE

With `Cc1cc(-c2nc3sc4c(c3c(=O)[nH]2)CCN(C)C4)cc(C)c1OCCCCCC(=O)NO` the AUC(0-inf) [1] was 156 µg·h/mL, the Activity (SW480) was “Active” and the Activity (HCT-116 [2]) was “Active”. The viability at 0.2 µM (HCT-116 [3]) was 61.7%, the Activity (NCM460) was “Non-Toxic” and the IC50 [4] was > 20 µM. For the same molecule, the IC50 [5] was 16.4 µM, the IC50 [6] was 0.923 µM and the IC50 (Histone deacetylase 9) was > 10 µM. For the same molecule, the IC50 (Histone deacetylase 8) was 0.167 µM, the inhibition [7] was “Active” and the inhibition [8] was “Active”. The inhibition [9] was “Active”, the Activity (LoVo) was “Active” and the inhibition (Mus musculus [10]) was “Active”. For the same molecule, the Activity (Mus musculus [11]) was “Active”, the Activity (Mus musculus [12]) was “inactive” and the Activity [13] was “Non-Toxic”. The Activity [14] was “Non-Toxic”, the AUC(0-inf) [15] was 63.3 µg·h/mL and the Cmax [16] was 5360 ng/mL. For the same molecule, the half-life [17] was 2.48 h, the half-life [18] was 4.8 h and the inhibition (Homo sapiens [19]) was “Active”. For the same molecule, the inhibition (Homo sapiens [20]) was “Active” and the inhibition [21] was “Active”.
